The text below walks through data of ChEMBL document CHEMBL1133678, “Synthesis of new indeno[1,2-c]isoquinolines: cytotoxic non-camptothecin topoisomerase I inhibitors” (2000).

One test concerns UACC-62. The test can be described thus: Antiproliferative activity was determined for 50% growth inhibition against human melanoma UACC-62 cell line. Format: functional. Conditions: Homo sapiens, UACC-62. The gist of the method:
(§1)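 Human cancer cell lines from the roughly 55-line panel. GI50 is the concentration giving 50% growth inhibition. The test range was 10^-4 to 10^-8 M. Values outside the range were set to the minimum (10^-8 M) or the maximum (10^-4 M).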

Another test concerns MDA-MB-435. Put plainly: Antiproliferative activity was determined for 50% growth inhibition against human breast MDA-MB-435 cell line. Format: functional. Conditions: Homo sapiens, MDA-MB-435. The gist of the method: as §1
The next test has as its system OVCAR-3. The test can be described thus: Antiproliferative activity was determined for 50% growth inhibition against human ovarian OVCAR-3 cell line. Format: functional. The gist of the method: as §1
Test [1] relates to Panel (Carcinoma cell lines). The test can be described thus: Mean graph midpoint for growth inhibition of all human cancer cell lines. Type of test: functional. The arrangement: unit: µM. The gist of the method: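 Mean graph midpoint across all cell lines successfully tested in the roughly 55-line human cancer panel. Each line's GI50 is the 50% growth-inhibition concentration, tested over 10^-4 to 10^-8 M. Out-of-range values were set to 10^-8 M or 10^-4 M before averaging.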

Another test concerns HOP-62. The test can be described thus: Antiproliferative activity was determined for 50% growth inhibition against human lung HOP-62 cell line. Type of test: functional. Conditions: Homo sapiens, HOP-62. Put shortly:
as §1

For a further test, the system named is HCT-116. Put plainly: Antiproliferative activity was determined for 50% growth inhibition against human colon HCT116 cell line. Format: functional. Conditions: Homo sapiens, HCT-116. Put shortly:
as §1

Test [2] relates to DU-145. Put plainly: Antiproliferative activity was determined for 50% growth inhibition against human Prostate c. Format: functional. To be noted: DU-145, Prostate gland. Put shortly: as §1
The next test relates to SN12C. The test can be described thus: Antiproliferative activity was determined for 50% growth inhibition against human renal SN12C cell line. Type of test: functional. To be noted: Homo sapiens, SN12C. The gist of the method: as §1
For the next test, the system named is SF-539. Put plainly: Antiproliferative activity was determined for 50% growth inhibition against human CNS SF-539 cell line. Format: functional. The gist of the method:
as §1

In test [3] the target is T1, DNA topoisomerase 1 (Homo sapiens) (UniProt P11387).
T1 sequence (whole entry): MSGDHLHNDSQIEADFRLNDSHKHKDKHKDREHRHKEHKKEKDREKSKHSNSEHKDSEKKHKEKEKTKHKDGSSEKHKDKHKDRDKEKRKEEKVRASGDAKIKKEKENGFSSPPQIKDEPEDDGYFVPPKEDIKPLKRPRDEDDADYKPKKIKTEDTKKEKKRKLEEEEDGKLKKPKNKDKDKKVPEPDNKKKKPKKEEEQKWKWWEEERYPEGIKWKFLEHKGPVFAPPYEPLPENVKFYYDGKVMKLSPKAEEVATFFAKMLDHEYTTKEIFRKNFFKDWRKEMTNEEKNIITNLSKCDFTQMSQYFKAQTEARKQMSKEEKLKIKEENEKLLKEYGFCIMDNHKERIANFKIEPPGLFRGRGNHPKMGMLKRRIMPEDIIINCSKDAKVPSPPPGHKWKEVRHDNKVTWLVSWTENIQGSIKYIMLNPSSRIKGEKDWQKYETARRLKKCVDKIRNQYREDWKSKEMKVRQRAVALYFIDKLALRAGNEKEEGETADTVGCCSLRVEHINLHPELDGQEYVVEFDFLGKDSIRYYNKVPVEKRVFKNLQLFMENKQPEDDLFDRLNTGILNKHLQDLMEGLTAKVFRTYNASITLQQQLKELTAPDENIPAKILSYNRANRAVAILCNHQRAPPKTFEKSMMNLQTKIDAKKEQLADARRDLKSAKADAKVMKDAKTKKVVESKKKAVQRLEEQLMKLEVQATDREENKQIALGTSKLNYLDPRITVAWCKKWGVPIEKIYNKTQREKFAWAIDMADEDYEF
Put plainly: Inhibitory activity of compound against human recombinant DNA topoisomerase I mediated DNA cleavage; Weak activity.

For test [4], the system named is DU-145. Put plainly: Antiproliferative activity was determined for 50% growth inhibition against human Prostate DU-145 cell line. Type of test: functional. Conditions: Homo sapiens, DU-145. The gist of the method:
as §1

`COc1cc2c3c(n(CCCNCCO)c(=O)c2cc1OC)-c1cc2c(cc1C3=O)OCO2.Cl`: the GI50 in the test on UACC-62 was 0.03 µM; in the test with MDA-MB-435, 0.79 µM; with OVCAR-3, 0.35 µM; in the test with HOP-62, 0.02 µM; with HCT-116, 0.1 µM; with DU-145 [2], less than 0.01 µM. Also, the GI50 was less than 0.01 µM in the test on SN12C and 0.04 µM in the test on SF-539. The MGM in test [1] is on record as 0.11.
Turning to `O=C1c2ccccc2-c2c1c1ccccc1c(=O)n2CCCl`, the GI50 in the test on UACC-62 was found to be 8.08 µM; in the test on MDA-MB-435, 3.7 µM; in the test on DU-145 [4], 3.5 µM; in the test on OVCAR-3 (Homo sapiens, OVCAR-3), 5.87 µM; in the test on HOP-62, 3.81 µM; in the test on HCT-116, 3.86 µM. The GI50 in the test on SN12C turned out to be 4.39 µM; in the test with SF-539 (Homo sapiens, SF-539), 2.48 µM. Moreover, the Activity result in test [3] is “Weak activity”. In addition, the MGM in test [1] was found to be 4.37.

What is called GI50 is the concentration at which growth is held to half of that of the control.
